# Assay results collected from several papers.
# Target: Homeodomain-interacting protein kinase 4 (HIPK4, Homo sapiens, UniProt Q8NE63)
# Sequence (Q8NE63 1-616, as in one of the studies): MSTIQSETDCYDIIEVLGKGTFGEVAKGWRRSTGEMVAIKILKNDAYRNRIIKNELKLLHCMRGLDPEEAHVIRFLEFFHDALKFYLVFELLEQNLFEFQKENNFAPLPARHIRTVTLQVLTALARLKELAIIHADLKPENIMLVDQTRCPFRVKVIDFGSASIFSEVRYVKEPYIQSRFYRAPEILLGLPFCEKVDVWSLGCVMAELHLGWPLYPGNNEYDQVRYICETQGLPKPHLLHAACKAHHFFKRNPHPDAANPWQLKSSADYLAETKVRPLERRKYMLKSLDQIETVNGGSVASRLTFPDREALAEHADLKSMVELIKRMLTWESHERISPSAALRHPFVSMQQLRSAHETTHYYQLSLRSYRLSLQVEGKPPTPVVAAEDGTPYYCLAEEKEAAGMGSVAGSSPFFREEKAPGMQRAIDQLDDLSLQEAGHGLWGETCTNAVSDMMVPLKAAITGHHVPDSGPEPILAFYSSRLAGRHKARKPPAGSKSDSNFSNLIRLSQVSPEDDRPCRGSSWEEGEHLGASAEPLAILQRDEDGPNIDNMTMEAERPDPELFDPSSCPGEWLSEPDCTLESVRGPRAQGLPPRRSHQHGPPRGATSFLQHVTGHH
Structure (SMILES),assay,setting,measurement,value
Nc1ncc(-c2nc(N3CCOCC3)nc(N3CCOCC3)n2)c(C(F)F)n1,"binding, competition with immobilised ligand",10 µM,remaining binding,100%
Cn1cc(-c2cccc(N3CCc4c(sc5c4CC(C)(C)C5)C3=O)c2CO)cc(Nc2ccncn2)c1=O,"enzyme activity, inhibitor",1 µM,inhibition,11%
COc1ncccc1-c1cnn2ccc(N3CCN(C(=O)OC(C)C)CC3)nc12,"binding, competition with immobilised ligand",1 µM,remaining binding,99%
O=c1[nH]c2ccccc2n1C1CCN(Cc2ccc(-c3[nH]c4cc5ncnc5cc4nc3-c3ccccc3)cc2)CC1,cell-free assay,0.5 µM,remaining signal,99.3%
Cc1nn(C)cc1-c1nc2c(N3CCN(Cc4ccc(Cl)cc4)CC3)c(Cl)cnc2[nH]1,"binding, competition with immobilised ligand",1 µM,remaining binding,85%
CC(C)(C)c1cc(C=C(C#N)C#N)cc(Br)c1O,"enzyme activity, inhibitor",0.5 µM,remaining activity,103%
Cn1cc(-c2cc(F)cc(N3CCn4c(cc5c4CCCC5)C3=O)c2CO)cc(Nc2ccc(N3CCN(C4COC4)CC3)cn2)c1=O,"enzyme activity, inhibitor",0.1 µM,inhibition,11%
Cn1cncc1[C@](O)(COc1ccc(C#N)cc1-c1ccc(OC(F)(F)F)cc1)c1ccc(C#N)cc1,"cell-free assay, competition with immobilised ligand",1 µM,remaining binding,86%
